# Measured values: ChEMBL document CHEMBL4052710 (Bioorg Med Chem Lett, 2017)
# pIC50: −log10 of the molar value. Calls of active or inactive are those of the source. No cut-off for these calls is given here.
# Experiments:
# MCF7 = experiment: Growth inhibition of human MCF7 cells incubated for 72 hrs by CCK8 assay; assay type: functional, cell-based; settings: MCF7, 72 h
# NCI-H460 [1] = experiment: Growth inhibition of human H460 cells incubated for 72 hrs by CCK8 assay; assay type: functional, cell-based; settings: NCI-H460, 72 h
# NCI-H1299 [2] = experiment: Growth inhibition of human H1299 cells incubated for 72 hrs by CCK8 assay; assay type: functional, cell-based; settings: NCI-H1299, 72 h
# A549 [3] = experiment: Growth inhibition of human A549 cells incubated for 72 hrs by CCK8 assay; assay type: functional, cell-based; settings: A549, 72 h
# T47D [4] = experiment: Induction of cell cycle arrest in human T47D cells assessed as increase in G0/G1 phase accumulation incubated for 24 hrs by flow cytometry; assay type: functional, cell-based
# T47D [5] = experiment: Induction of apoptosis in human T47D cells assessed as viable cells level at 5 uM incubated for 48 hrs by annexin V-FITC and propidium iodide staining based flow cytometry (reference value: 96%); assay type: functional
# T47D [6] = experiment: Induction of apoptosis in human T47D cells assessed as early apoptotic cells level at 5 uM incubated for 48 hrs by annexin V-FITC and propidium iodide staining based flow cytometry (reference value: 0.75%); assay type: functional
# T47D [7] = experiment: Induction of apoptosis in human T47D cells assessed as late apoptotic cells level at 5 uM incubated for 48 hrs by annexin V-FITC and propidium iodide staining based flow cytometry (reference value: 0.48%); assay type: functional
# T47D [8] = experiment: Induction of apoptosis in human T47D cells assessed as necrotic cells level at 5 uM incubated for 48 hrs by annexin V-FITC and propidium iodide staining based flow cytometry (reference value: 2.79%); assay type: functional
# [9] = molecular target: CDK4/Cyclin D3 (Homo sapiens) (UniProt P11802+P30281); experiment: Inhibition of human CDK4/CyclinD3 at 1 uM by enzymatic radiometric assay; assay type: protein-complex assay
# Procedure, shortened: (§1)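 Kinase panel run through the Eurofins KinaseProfiler, with compound at a fixed 1 µM. Values are means of two independent experiments.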
# [10] = molecular target: Vascular endothelial growth factor receptor 2 (Homo sapiens, UniProt P35968); experiment: Inhibition of human VEGFR2 at 1 uM by enzymatic radiometric assay
# Chain of Vascular endothelial growth factor receptor 2 (P35968 whole entry): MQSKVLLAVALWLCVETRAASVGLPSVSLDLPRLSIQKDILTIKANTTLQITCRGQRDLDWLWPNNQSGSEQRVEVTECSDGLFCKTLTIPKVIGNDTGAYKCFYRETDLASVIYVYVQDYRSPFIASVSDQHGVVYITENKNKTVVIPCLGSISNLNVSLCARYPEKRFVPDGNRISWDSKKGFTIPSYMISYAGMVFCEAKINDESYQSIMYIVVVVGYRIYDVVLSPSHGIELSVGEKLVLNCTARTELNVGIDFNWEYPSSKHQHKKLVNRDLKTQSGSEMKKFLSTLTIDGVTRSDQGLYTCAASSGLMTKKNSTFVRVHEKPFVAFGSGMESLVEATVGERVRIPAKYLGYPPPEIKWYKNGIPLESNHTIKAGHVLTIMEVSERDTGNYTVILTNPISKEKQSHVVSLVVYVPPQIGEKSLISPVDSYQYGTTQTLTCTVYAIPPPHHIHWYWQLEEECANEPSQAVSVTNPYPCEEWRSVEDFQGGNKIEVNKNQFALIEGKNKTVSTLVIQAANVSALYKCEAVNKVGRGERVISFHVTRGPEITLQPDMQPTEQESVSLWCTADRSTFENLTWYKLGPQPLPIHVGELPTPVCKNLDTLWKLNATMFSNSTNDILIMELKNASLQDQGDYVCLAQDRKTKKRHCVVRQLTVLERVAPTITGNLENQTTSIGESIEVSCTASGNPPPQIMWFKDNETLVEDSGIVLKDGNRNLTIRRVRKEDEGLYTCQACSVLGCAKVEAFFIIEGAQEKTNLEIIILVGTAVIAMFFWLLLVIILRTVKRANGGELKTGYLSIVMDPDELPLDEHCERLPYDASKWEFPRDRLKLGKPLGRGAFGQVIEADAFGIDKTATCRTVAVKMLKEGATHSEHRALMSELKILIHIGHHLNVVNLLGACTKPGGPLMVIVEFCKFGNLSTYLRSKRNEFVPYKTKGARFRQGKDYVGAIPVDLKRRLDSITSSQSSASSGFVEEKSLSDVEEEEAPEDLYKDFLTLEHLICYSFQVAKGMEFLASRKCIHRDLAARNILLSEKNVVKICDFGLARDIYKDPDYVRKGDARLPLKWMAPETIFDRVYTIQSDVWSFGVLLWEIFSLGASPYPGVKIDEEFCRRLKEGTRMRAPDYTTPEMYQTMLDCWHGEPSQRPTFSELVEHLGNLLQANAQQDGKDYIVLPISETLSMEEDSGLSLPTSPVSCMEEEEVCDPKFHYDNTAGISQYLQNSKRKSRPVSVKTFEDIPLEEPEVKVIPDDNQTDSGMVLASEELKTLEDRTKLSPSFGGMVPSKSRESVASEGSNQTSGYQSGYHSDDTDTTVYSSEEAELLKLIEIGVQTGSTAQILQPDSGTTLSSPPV
# T47D [11] = experiment: Growth inhibition of human T47D cells incubated for 72 hrs at 10 uM by CCK8 assay; assay type: functional; settings: read-out: GI
# Procedure, shortened: (§2)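 CCK8 viability assay on a panel of human cancer cell lines, with an initial screen at fixed concentrations of 1 µM and 10 µM.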
# T47D [12] = experiment: Growth inhibition of human T47D cells incubated for 72 hrs at 1 uM by CCK8 assay; assay type: functional; settings: read-out: GI; procedure, shortened: as §2
# A549 [13] = experiment: Growth inhibition of human A549 cells incubated for 72 hrs at 10 uM by CCK8 assay; assay type: functional; settings: A549, 72 h, read-out: GI; procedure, shortened: as §2
# A549 [14] = experiment: Growth inhibition of human A549 cells incubated for 72 hrs at 1 uM by CCK8 assay; assay type: functional; settings: A549, 72 h, read-out: GI; procedure, shortened: as §2
# NCI-H460 [15] = experiment: Growth inhibition of human H460 cells incubated for 72 hrs at 10 uM by CCK8 assay; assay type: functional; settings: NCI-H460, 72 h, read-out: GI; procedure, shortened: as §2
# NCI-H460 [16] = experiment: Growth inhibition of human H460 cells incubated for 72 hrs at 1 uM by CCK8 assay; assay type: functional; settings: NCI-H460, 72 h, read-out: GI; procedure, shortened: as §2
# NCI-H1299 [17] = experiment: Growth inhibition of human H1299 cells incubated for 72 hrs at 10 uM by CCK8 assay; assay type: functional; settings: NCI-H1299, 72 h, read-out: GI; procedure, shortened: as §2
# NCI-H1299 [18] = experiment: Growth inhibition of human H1299 cells incubated for 72 hrs at 1 uM by CCK8 assay; assay type: functional; settings: NCI-H1299, 72 h, read-out: GI; procedure, shortened: as §2
# HeLa [19] = experiment: Growth inhibition of human HeLa cells incubated for 72 hrs at 10 uM by CCK8 assay; assay type: functional; settings: read-out: GI; procedure, shortened: as §2
# HeLa [20] = experiment: Growth inhibition of human HeLa cells incubated for 72 hrs at 1 uM by CCK8 assay; assay type: functional; settings: read-out: GI; procedure, shortened: as §2
# OVCAR-5 [21] = experiment: Growth inhibition of human OVCAR5 cells incubated for 72 hrs at 10 uM by CCK8 assay; assay type: functional; settings: OVCAR-5, 72 h, read-out: GI; procedure, shortened: as §2
# OVCAR-5 [22] = experiment: Growth inhibition of human OVCAR5 cells incubated for 72 hrs at 1 uM by CCK8 assay; assay type: functional; settings: OVCAR-5, 72 h, read-out: GI; procedure, shortened: as §2
# SiHa [23] = experiment: Growth inhibition of human SiHa cells incubated for 72 hrs at 10 uM by CCK8 assay; assay type: functional; settings: read-out: GI; procedure, shortened: as §2
# SiHa [24] = experiment: Growth inhibition of human SiHa cells incubated for 72 hrs at 1 uM by CCK8 assay; assay type: functional; settings: read-out: GI; procedure, shortened: as §2
# T47D [25] = experiment: Growth inhibition of human T47D cells incubated for 72 hrs by CCK8 assay; assay type: functional, cell-based
# [26] = molecular target: CDK6/cyclin D3 (Homo sapiens) (UniProt P30281+Q00534); experiment: Inhibition of human CDK6/CyclinD3 at 1 uM by enzymatic radiometric assay; assay type: protein-complex assay
# [27] = molecular target: Cyclin-dependent kinase 2/cyclin E1 (Homo sapiens) (UniProt P24864+P24941); experiment: Inhibition of human CDK2/CyclinE at 1 uM by enzymatic radiometric assay; assay type: protein-complex assay; procedure, shortened: as §1
# [28] = molecular target: CDK2/Cyclin A2 (Homo sapiens) (UniProt P24941+P20248); experiment: Inhibition of human CDK2/CyclinA at 1 uM by enzymatic radiometric assay; assay type: protein-complex assay; procedure, shortened: as §1
# [29] = molecular target: Cyclin-dependent kinase 1/cyclin B1 (Homo sapiens) (UniProt P06493+P14635); experiment: Inhibition of human CDK1/CyclinB at 1 uM by enzymatic radiometric assay; assay type: protein-complex assay; procedure, shortened: as §1
# [30] = molecular target: CDK3/Cyclin E (Homo sapiens) (UniProt P24864+Q00526); experiment: Inhibition of human CDK3/CyclinE at 1 uM by enzymatic radiometric assay; assay type: protein-complex assay; procedure, shortened: as §1
# Chain of CDK3/Cyclin E (Homo sapiens) (P24864 whole entry, looked up): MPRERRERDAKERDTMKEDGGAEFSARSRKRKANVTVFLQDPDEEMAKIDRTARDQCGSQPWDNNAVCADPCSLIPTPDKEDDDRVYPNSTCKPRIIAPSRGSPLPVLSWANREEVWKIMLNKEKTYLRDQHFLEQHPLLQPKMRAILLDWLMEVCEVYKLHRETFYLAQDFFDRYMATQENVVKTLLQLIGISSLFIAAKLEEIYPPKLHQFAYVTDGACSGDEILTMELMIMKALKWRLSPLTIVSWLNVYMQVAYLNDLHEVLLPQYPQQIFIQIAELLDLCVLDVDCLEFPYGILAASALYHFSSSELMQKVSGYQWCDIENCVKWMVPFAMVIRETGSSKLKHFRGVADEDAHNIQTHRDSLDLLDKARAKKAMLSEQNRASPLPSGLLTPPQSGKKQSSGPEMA
# Chain of CDK3/Cyclin E (Homo sapiens) (Q00526 whole entry, looked up): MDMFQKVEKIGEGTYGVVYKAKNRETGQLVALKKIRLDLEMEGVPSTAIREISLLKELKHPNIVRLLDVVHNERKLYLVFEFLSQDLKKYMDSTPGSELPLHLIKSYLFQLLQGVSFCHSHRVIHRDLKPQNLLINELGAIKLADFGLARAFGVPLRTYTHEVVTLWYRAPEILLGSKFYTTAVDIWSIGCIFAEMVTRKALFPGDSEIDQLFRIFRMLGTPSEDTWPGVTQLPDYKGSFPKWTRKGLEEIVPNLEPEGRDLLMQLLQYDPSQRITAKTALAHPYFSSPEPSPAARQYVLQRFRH
# [31] = molecular target: T1, Cyclin-dependent kinase 5/CDK5 activator 1 (Homo sapiens) (UniProt Q00535+Q15078); experiment: Inhibition of human CDK5/p25 at 1 uM by enzymatic radiometric assay; assay type: protein-complex assay
# T1 sequence (Q00535 whole entry): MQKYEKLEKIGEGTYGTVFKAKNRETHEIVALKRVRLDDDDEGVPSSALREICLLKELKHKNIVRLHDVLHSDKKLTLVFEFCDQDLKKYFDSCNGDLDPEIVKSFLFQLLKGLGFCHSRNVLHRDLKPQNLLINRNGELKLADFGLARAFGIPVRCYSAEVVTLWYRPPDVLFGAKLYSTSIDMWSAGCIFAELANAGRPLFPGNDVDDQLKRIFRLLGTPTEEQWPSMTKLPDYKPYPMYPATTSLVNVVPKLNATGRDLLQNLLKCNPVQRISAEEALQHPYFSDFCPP
# T1 sequence (Q15078 99-307 partner limits assumed): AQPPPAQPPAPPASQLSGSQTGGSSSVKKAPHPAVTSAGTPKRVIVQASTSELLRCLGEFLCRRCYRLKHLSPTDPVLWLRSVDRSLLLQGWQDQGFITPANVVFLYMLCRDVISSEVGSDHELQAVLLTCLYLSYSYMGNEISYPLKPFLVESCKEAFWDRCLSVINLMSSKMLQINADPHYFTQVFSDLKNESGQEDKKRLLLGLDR
# [32] = molecular target: T1, Cyclin-dependent kinase 5/CDK5 activator 1 (Homo sapiens); experiment: Inhibition of human CDK5/p35 at 1 uM by enzymatic radiometric assay; assay type: protein-complex assay
# [33] = molecular target: CDK7/Cyclin H/MNAT1 (Homo sapiens) (UniProt P51946+P50613+P51948); experiment: Inhibition of human CDK7/CyclinH/MAT1 at 1 uM by enzymatic radiometric assay; assay type: protein-complex assay
# [34] = molecular target: CDK9/cyclin T1 (Homo sapiens) (UniProt O60563+P50750); experiment: Inhibition of human CDK9/CyclinT1 at 1 uM by enzymatic radiometric assay; assay type: protein-complex assay
# [35] = molecular target: CDK12/Cyclin K (Homo sapiens) (UniProt O75909+Q9NYV4); experiment: Inhibition of human CDK12/CyclinK at 1 uM by enzymatic radiometric assay; assay type: protein-complex assay; procedure, shortened: as §1
# Chain of CDK12/Cyclin K (Homo sapiens) (O75909 whole entry, looked up): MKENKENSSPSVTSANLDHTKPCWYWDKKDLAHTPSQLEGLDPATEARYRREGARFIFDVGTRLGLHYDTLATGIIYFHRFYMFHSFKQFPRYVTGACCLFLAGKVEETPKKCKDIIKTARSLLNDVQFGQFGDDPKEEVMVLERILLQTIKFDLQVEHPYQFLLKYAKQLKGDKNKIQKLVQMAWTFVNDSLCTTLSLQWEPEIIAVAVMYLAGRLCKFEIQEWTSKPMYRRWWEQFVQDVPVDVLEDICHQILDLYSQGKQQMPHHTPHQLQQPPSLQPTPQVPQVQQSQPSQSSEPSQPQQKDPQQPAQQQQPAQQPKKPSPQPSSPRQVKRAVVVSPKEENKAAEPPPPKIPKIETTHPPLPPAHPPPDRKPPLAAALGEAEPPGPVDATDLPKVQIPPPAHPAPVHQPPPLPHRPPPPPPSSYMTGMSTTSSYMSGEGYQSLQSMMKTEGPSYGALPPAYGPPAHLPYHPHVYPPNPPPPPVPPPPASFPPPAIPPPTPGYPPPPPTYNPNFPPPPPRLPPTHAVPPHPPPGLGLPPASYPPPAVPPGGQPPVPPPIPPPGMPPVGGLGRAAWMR
# Chain of CDK12/Cyclin K (Homo sapiens) (Q9NYV4 whole entry, looked up): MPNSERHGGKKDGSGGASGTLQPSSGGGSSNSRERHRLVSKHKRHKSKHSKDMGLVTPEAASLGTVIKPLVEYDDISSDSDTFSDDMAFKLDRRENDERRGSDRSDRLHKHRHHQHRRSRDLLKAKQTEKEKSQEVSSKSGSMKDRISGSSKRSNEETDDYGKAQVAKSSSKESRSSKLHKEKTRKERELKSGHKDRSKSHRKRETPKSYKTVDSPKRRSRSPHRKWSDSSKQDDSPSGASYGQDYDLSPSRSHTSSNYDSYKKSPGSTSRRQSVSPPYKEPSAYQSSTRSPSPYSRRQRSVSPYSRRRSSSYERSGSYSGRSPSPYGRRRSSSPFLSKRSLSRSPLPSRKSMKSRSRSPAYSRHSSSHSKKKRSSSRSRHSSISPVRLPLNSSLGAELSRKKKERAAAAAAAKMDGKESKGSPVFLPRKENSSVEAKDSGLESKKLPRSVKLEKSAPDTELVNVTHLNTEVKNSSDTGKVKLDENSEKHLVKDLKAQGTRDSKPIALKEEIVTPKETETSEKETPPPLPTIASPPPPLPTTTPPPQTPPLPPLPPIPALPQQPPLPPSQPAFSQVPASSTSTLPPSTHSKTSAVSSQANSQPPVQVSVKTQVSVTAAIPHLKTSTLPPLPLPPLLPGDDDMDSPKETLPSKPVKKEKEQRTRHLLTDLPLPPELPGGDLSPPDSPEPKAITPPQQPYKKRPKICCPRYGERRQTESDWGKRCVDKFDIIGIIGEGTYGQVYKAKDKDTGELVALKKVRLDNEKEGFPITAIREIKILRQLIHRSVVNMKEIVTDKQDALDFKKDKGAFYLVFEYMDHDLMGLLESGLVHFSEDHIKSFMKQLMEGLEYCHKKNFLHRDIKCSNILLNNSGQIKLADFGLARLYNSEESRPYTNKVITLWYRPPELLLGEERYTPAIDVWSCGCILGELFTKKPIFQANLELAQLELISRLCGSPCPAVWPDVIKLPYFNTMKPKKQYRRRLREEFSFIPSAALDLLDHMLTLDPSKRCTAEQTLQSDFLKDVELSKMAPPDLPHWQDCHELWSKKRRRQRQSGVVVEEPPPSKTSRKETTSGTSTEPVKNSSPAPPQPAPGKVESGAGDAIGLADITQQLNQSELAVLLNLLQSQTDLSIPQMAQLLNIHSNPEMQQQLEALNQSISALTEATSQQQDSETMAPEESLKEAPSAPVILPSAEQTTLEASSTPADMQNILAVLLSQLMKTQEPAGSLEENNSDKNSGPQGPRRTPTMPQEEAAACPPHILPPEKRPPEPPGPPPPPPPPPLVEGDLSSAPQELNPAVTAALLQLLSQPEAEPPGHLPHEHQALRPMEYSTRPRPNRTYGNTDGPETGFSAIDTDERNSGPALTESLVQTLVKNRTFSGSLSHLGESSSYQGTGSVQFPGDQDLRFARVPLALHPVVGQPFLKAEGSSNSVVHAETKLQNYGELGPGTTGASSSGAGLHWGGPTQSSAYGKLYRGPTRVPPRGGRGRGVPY
# [36] = molecular target: CDK18/Cyclin Y (Homo sapiens) (UniProt Q07002+Q8ND76); experiment: Inhibition of human CDK18/CyclinY at 1 uM by enzymatic radiometric assay; assay type: protein-complex assay; procedure, shortened: as §1
Compound,pIC50 (MCF7),pIC50 (NCI-H460 [1]),pIC50 (NCI-H1299 [2]),pIC50 (A549 [3]),inhibition [9],inhibition [10],inhibition of growth at 10 µM (T47D [11]),inhibition of growth at 1 µM (T47D [12]),inhibition of growth at 10 µM (A549 [13]),inhibition of growth at 1 µM (A549 [14]),inhibition of growth at 10 µM (NCI-H460 [15]),inhibition of growth at 1 µM (NCI-H460 [16]),inhibition of growth at 10 µM (NCI-H1299 [17]),inhibition of growth at 1 µM (NCI-H1299 [18]),inhibition of growth at 10 µM (HeLa [19]),inhibition of growth at 1 µM (HeLa [20]),inhibition of growth at 10 µM (OVCAR-5 [21]),inhibition of growth at 1 µM (OVCAR-5 [22]),inhibition of growth at 10 µM (SiHa [23]),inhibition of growth at 1 µM (SiHa [24]),also measured
CN(C)C(=O)c1cc2cnc(Nc3ccc(N4CCNCC4)cn3)nc2n1C1CCCC1 [RIBOCICLIB],< 5.00,< 5.00,5.12,< 5.00,,,,,,,,,,,,,,,,,Activity (T47D [4]): Active; Activity (T47D [5]): 94.8%; Activity (T47D [6]): 0.34%; Activity (T47D [7]): 2.91%; Activity (T47D [8]): 1.94%
CN(C)C(=O)c1cc2cnc(Nc3ccc(NC(=O)C4(C(=O)Nc5ccc(Cl)c(C(F)(F)F)c5)CC4)cc3)nc2n1C1CCCC1,,,,,24%,4%,55.8%,6.9%,88.1%,1.1%,91.9%,2.1%,90.4%,39.5%,55.6%,16.5%,48%,-2.4%,61.1%,-11.2%,
COc1cc2nccc(Oc3ccc(NC(=O)C4(C(=O)Nc5ccc(F)cc5)CC4)cc3)c2cc1OC [CABOZANTINIB],5.54,5.25,5.72,5.35,,,,,,,,,,,,,,,,,pIC50 (T47D [25]): 5.35
Nc1ccc(NC(=O)C2(C(=O)Nc3ccc(F)cc3)CC2)cc1F,,,,,,,30.4%,5.6%,14.6%,16.3%,62.9%,26.7%,59.2%,46.2%,71.8%,14%,9.7%,6.7%,36%,21.7%,
CN(C)C(=O)c1cc2cnc(Nc3ccc(NC(=O)C4(C(=O)Nc5ccc(O)cc5)CC4)cc3)nc2n1C1CCCC1,,,,,95%,36%,95.8%,91.5%,94.4%,93.6%,104%,90.4%,89.7%,87.4%,99.9%,62.3%,90.9%,80.7%,94.3%,69.5%,inhibition [26]: 86%; inhibition [27]: 88%; inhibition [28]: 90%; inhibition [29]: 90%; inhibition [30]: 89%; inhibition [31]: 94%; inhibition [32]: 88%; inhibition [33]: -9%; inhibition [34]: 26%; inhibition [35]: 23%; inhibition [36]: 0%
